Compounds with a hit are over-represented: about 27% of the library has one in this group of screens.
CYP2C19 act: increases human CYP2C19 enzyme activity; 96,000 tested, under 10 active; activation factor at 5 µM; AID 1025; recombinant CYP2C19, luciferin-H EGE luminescence; hits give high values; 0 = fully inhibited enzyme, 1 = untreated enzyme;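 active = activation factor of at least 2 at 5 µM in the primary screen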;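 also: 0 = wells with 2.5 mM tranylcypromine and 1 = vehicle-only wells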
Target sequence (P33261 whole entry, looked up): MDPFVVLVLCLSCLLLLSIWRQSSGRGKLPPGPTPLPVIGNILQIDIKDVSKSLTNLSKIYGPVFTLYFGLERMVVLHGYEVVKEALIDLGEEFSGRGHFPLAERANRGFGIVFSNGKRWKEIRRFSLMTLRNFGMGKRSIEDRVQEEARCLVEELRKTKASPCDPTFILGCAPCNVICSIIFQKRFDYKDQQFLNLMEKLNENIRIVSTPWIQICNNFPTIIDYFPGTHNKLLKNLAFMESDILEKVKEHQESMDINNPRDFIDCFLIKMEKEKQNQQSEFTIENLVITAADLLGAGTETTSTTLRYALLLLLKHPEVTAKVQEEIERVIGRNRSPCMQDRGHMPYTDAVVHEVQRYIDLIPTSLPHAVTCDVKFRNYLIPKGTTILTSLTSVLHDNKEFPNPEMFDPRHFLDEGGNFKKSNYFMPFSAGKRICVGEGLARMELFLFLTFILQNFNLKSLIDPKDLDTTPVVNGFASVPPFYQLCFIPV
Cav3 T inh: human Cav3.2 channel inhibition, primary screen | O95180 | B-score at 10 µM | AID 449739 | Cav3.2-expressing cells, Fluo-4 calcium fluorescence FDSS; hits give low values | hit rate 4% among 100,000;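 active = single-dose well whose peak fluorescence ratio is a statistical outlier from its plate by either plate-standardised score or position-corrected B-score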
CYP2C9 act: activators of human CYP2C9; AID 1024; hit rate 1.4% among 96,000; recombinant CYP2C9, luciferin-H conversion, luminescence; hits give high values; factor 1 = untreated enzyme, 0 = blocked; activation factor at 5 µM;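 active = activation factor of 2 or more for CYP2C9 at a 5 µM dose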;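 also: 0 = sulfaphenazole-blocked wells and 1 = vehicle-only wells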
Rev-RRE block: HIV Rev-RRE protein-RNA interaction inhibition. P05866. Rev peptide-RRE RNA binding, FRET. inhibition, % at 8 µM. hit rate 0.79% among 97,000;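 active = inhibition above the screen-wide mean plus 3 SD, cut at about 35% in these data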;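 also: 0% = median DMSO wells and 100% = median Neomycin B control wells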
Target sequence (P05866 whole entry, looked up): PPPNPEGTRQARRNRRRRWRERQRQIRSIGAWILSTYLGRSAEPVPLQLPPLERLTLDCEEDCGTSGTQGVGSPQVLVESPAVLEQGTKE
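Material: labelled RRE RNA duplex and labelled Rev peptide / Buffer or medium: HEPES pH 7.5 salt buffer with EDTA / Compound dosing: single point, 8 µM final nominal compound concentration / Benchmarks: DMSO low control, neomycin B high control / Timing: 5 min preincubation and 15 min binding, 25 °C / Technique: FRET fluorescence readout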
CYP2C19 inhib: human CYP2C19 inhibition; P33261; CYP2C19 Supersomes, luciferin-H EGE luminescence, 30 min; inhibition, % at 5 µM; hit rate 21% among 96,000;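 active = CYP2C19 inhibition above a set limit at 5 µM in the primary screen, cut at about 50% in these data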;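 also: plate controls were negative control wells for no effect and 2.5 mM tranylcypromine positive control for full effect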
CYP2C9 inh: inhibitors of human CYP2C9. CYP2C9 Supersomes, luciferin-H conversion, luminescence. hit rate 20% among 96,000. P11712. inhibition, % at 5 µM;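 active = blocking of liver enzyme CYP2C9 beyond about 50% at 5 µM, limit read from the data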
The depositor's hits bear a star; x = no result shown.

SMILES	CYP2C19 act	Cav3 T inh	CYP2C9 act	Rev-RRE block	CYP2C19 inhib	CYP2C9 inh
Cc1ccc(N2CCN(C(=O)CCc3nc4ccccc4[nH]3)CC2)c(C)c1	0.2	-4.75*	0.3	10.0	84.0*	72.0*
C=CCCC(=O)Nc1nc(C)c(-c2csc(Nc3cccc(OC)c3)n2)s1	0.9	-0.547	0.5	4.1	12.8	48.8
N#Cc1cnc(SCCc2ccccc2)nc1N	0.5	-1.17	0.9	34.4	49.4	12.8
CCOc1ccccc1N(CC(=O)Nc1cccnc1)S(C)(=O)=O	0.8	-1.08	0.8	-0.6	15.3	16.4
CSCCC(NC(=O)COc1ccccc1)C(=O)N1CCN(c2ccccc2F)CC1 (configuration not stated)	0.3	-1.07	0.2	4.0	74.0*	78.2*
CCCOC(=O)c1ccc(NC(=O)c2cn(CC)c3nc(C)ccc3c2=O)cc1	1	x	0.9	7.9	-2.7	11.2
O=C(CCN1CCCCC1)Nc1cccc(Cl)c1	1	0.163	1.1	0.7	1.9	-7.2
CC(C)=C(C#N)c1nc2ccccc2s1	0.4	x	1	12.2	56.1*	-0.3
COc1ccc(NC(=O)C2=C(C)C(=O)OC23CCC(C)CC3)cc1Cl (configuration not stated)	0.7	-1.53	0.8	16.0	31.7	21.7
CSc1ccc(CNc2cccc3ccccc23)cc1	0	-1.4	0.9	-0.5	98.4*	13.2
Clc1ccc(CNC2CCCC2)c(Cl)c1	0.2	-0.0214	1.1	2.4	76.6*	-11.4
Cc1ccc(NC(=O)CSc2nnc(Cc3cccn3C)n2-c2ccc(F)cc2)c(C)c1	0.8	-10.2*	0.3	-3.5	21.5	67.9*
O=C(Nc1sc2c(c1C(=O)O)CCC2)c1ccco1	0.4	0.0337	0.5	10.7	62.3*	53.2*
c1ccc(-c2cn3nc4c(nc3n2)CCCC4)cc1	0.2	-1.42	0.7	47.5*	80.8*	28.7
CCOn1c(=O)c(-c2cc3ccccc3o2)[n+]([O-])c2ccccc21	1	-0.673	0.7	13.1	-4.2	32.9
COc1ccc(-c2nnc(SCC(=O)Nc3ccc(C)cc3)n2C)cc1	0.7	1.64	0.6	0.3	28.8	40.3
CC(=O)Nc1ccc(NC(=O)CN(c2ccc(F)cc2)S(=O)(=O)c2ccc3c(c2)OCCO3)cc1	0.9	2.51	0.7	4.2	14.7	30.4
COc1ccccc1N=C(C)C1=C(O)CSC1=O	0.4	0.469	0.6	5.2	64.4*	37.9
CCOC(=O)N1CCN(C(=O)c2ccc(N3CCCC3=O)cc2)CC1	1	-0.591	1	0.1	0.0	1.7
O=C(Cc1c(C(=O)O)[nH]c2ccccc12)NCCN1CCN(c2ccccc2F)CC1	1	0.295	0.9	10.2	4.3	8.4
CCOc1ccc(-c2nnn(CC(=O)NCc3ccc(F)cc3)n2)cc1OCC	0.4	-0.593	0.7	3.2	64.6*	34.8
CC1=CC(C)(C)N(C(=O)CN2C(=O)c3ccccc3C2=O)c2ccccc21	0.7	-1.43	0.1	6.2	30.0	86.7*
O=C(C1CCN(c2nnc(-n3cccc3)s2)CC1)N1CCOCC1	1.1	0.57	1.1	x	-14.0	-13.1
CCCCn1c(-c2ccsc2)nc2c1c(=O)[nH]c(=O)n2CCC	0.8	-1	0.8	8.1	17.2	23.1
CCOC(=O)Nc1sc2c(c1C(=O)OCC)CCC2	0.9	-0.507	1	17.9	14.6	-1.3
SMILES	CYP2C19 act	Cav3 T inh	CYP2C9 act	Rev-RRE block	CYP2C19 inhib	CYP2C9 inh
CCCNc1nc2c(c(=O)n(C)c(=O)n2C)n1Cc1cccc(C)c1	0.4	-0.294	0.6	-6.3	58.1*	37.8
CC(=O)N1CN(CCCn2ccnc2)Cc2c1sc1c2CCCC1	0.1	x	0	1.6	94.2*	95.6*
CC(C(=O)NC1CCCc2ccccc21)N1CCN(Cc2ccc3c(c2)OCO3)CC1 (configuration not stated)	0.9	0.181	1	2.5	10.0	0.0
C=CCC(CC=C)(NC(=O)c1ccccc1C)c1ccccc1	0.5	-1.21	0.8	4.4	50.8*	23.3
O=C1N2CCSC2=NC1(Nc1nccs1)C(F)(F)F (configuration not stated)	1.1	0.295	1.1	3.4	-6.6	-6.9
Cc1ccc(C(=O)OCC(=O)Nc2sc3c(c2C#N)CCCC3)cc1NC(=O)c1ccco1	0.7	-1.04	0.1	3.5	33.9	90.7*
COC(=O)c1ccc(C)c(NC(=O)C2COc3ccccc3O2)c1 (configuration not stated)	0.2	-1.23	0.2	2.1	78.5*	79.4*
COc1ccc(C2CC(c3ccccc3)Nc3nc(NC(=O)c4cccs4)nn32)cc1 (configuration not stated)	1	-1.79	0.8	1.4	-4.5	24.6
Cc1nnsc1SCC(=O)O	1.1	-0.152	1.2	4.3	-7.2	-15.7
COc1ccc(/C=C/C(O)=C2/C(=O)N(C)C3(C)CC2c2ccccc2O3)cc1 (configuration not stated)	0.9	-5.04*	0.9	12.7	12.1	13.2
Cc1ccc(S(=O)(=O)C2(C(=O)Nc3ccc4c(c3)OCO4)CC2)cc1	0.1	-0.274	0.2	x	86.9*	83.1*
COc1cccc(NC(=S)NCCC(c2ccccc2)c2ccccc2)c1	0.4	-6.92*	0.3	-3.3	55.0*	68.3*
CC(C)(C)C(=O)CN1C(=O)C2(OCCO2)c2ccccc21	0.7	-0.0383	0.9	6.4	26.2	11.6
CSc1cc(-c2ccccc2)n(Cc2ccccc2Cl)c(=O)c1C#N	0.8	-3	0.4	23.4	20.2	60.6*
CCCN(CCC)CCNC(=O)C(NS(=O)(=O)c1ccc2c(c1)CCC(=O)N2)c1ccccc1 (configuration not stated)	1	0.859	1	7.5	-3.0	1.0
CC(C)C(C(=O)Nc1sc2c(c1C#N)CCCCC2)N1C(=O)c2ccccc2C1=O (configuration not stated)	0.7	-8.73*	0.4	7.0	34.7	63.6*
C=CCn1c(=O)c2c(nc(Br)n2Cc2ccccc2Cl)n(C)c1=O	0.3	-0.935	1	8.7	70.9*	4.3
O=C(O)C(Cc1ccccc1)N1Cc2ccccc2C1=O (configuration not stated)	1	0.322	0.8	5.6	-3.5	17.1
O=C(CN1CCCCC1)Nc1cc(Cl)ccc1Cl	0.4	-0.241	2.2*	0.2	63.2*	-117.8
COc1ccc(CN(C(=O)c2ccc3c(c2)OCCO3)C(C(=O)NC2CCCCC2)c2ccc3ncccc3c2)cc1 (configuration not stated)	0.4	-3.39	0.7	-2.4	62.1*	26.8
CNC(=O)c1cc2ccc(OC)cc2oc1=O	1	-0.221	1	9.0	4.7	-3.6

Assay outcomes as filed in PubChem BioAssay.
